For 22 compounds, Activity results are on record in ChEMBL document CHEMBL3243949, “Discriminant--analytical investigation on the structural dependence of hyperglycemic and hypoglycemic activity in a series of substituted o-toluenesulfonylthioureas and o-toluenesulfonylureas” (1979).

The test system of one experiment is Rattus norvegicus. The experiment in a line: Hypoglycemic activity in rat assessed as blood glucose level per 100 ml at 70 mg/kg, ip after 90 mins. The format is functional. Particulars: route intraperitoneal. Put shortly:
(§1)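 Narcotized rats, six per experiment; blood sugar measured before and 90 min after intraperitoneal dosing (70 and 100 mg/kg used in study). Glucose determined by o-toluidine reaction in acid medium. Values are mean of six rats ± 2 s. Classed hyper- or hypoglycemic by Student's t test, before vs after, when α < 0.01.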
For `CCCCNC(=O)NS(=O)(=O)c1ccc(OCCC)cc1C`, the Activity was 130 mg.
On the same count and under the same terms, for `CCCCNC(=O)NS(=O)(=O)c1ccc(OCC)cc1C` the value was 114 mg; for `CCCCOc1ccc(S(=O)(=O)NC(=S)NC)c(C)c1`, 77 mg; for `CCCCNC(=S)NS(=O)(=O)c1ccc(C)cc1C`, 119 mg.
Consider `CCCCNC(=O)NS(=O)(=O)c1ccc(NC(C)=O)cc1C`, for which the Activity was 112 mg.
Still for that read-out and setting: for `COc1ccc(S(=O)(=O)NC(=O)NCc2ccccc2)c(C)c1` the value was 104 mg; for `CCCCCOc1ccc(S(=O)(=O)NC(=S)NCCCC)c(C)c1`, 129 mg; for `COc1ccc(S(=O)(=O)NC(=S)NCc2ccccc2)c(C)c1`, 97 mg.
The same measure, in the same setting: the figure for `CCCCNC(=S)NS(=O)(=O)c1ccc(NC(C)=O)cc1C` is 116 mg; for `CCCCNC(=O)NS(=O)(=O)c1ccc(C)cc1C` it is 102 mg; for `CCCCNC(=S)NS(=O)(=O)c1ccc(OCC)cc1C` it is 99 mg.

In another experiment the test system is Rattus norvegicus. The experiment in a line: Hyperglycemic activity in rat assessed as blood glucose level per 100 ml at 70 mg/kg, ip after 90 mins. The class given is functional. Particulars: route intraperitoneal. Put shortly: as §1
`CCCCCOc1ccc(S(=O)(=O)NC(=O)NCCCC)c(C)c1`: the Activity is on record as 79 mg.
As to `CNC(=O)NS(=O)(=O)c1ccc(OC)cc1C`, the Activity is given as 142 mg.
Same read-out and setting: the figure for `CCCCNC(=S)NS(=O)(=O)c1ccc(OCCC)cc1C` is 160 mg; for `CCNC(=O)NS(=O)(=O)c1ccc(OC)cc1C` it is 135 mg; for `COc1ccc(S(=O)(=O)NC(N)=O)c(C)c1` it is 97 mg.
As for `CCCCNC(=O)NS(=O)(=O)c1ccc(OCCCC)cc1C`, the Activity came to 113 mg.
The same measure, in the same setting: for `CCOc1ccc(S(=O)(=O)NC(N)=O)c(C)c1` the value was 103 mg; for `CCCCOc1ccc(S(=O)(=O)NC(=O)NC)c(C)c1`, 96 mg; for `CCCNC(=O)NS(=O)(=O)c1ccc(OC)cc1C`, 135 mg.
With `CCCNC(=S)NS(=O)(=O)c1ccc(OC)cc1C`, the Activity was determined as 153 mg.

The test system of another experiment is Rattus norvegicus. Put plainly: Effect on blood glucose level per 100 ml in rat at 70 mg/kg, ip after 90 mins. The class given is functional. Particulars: route intraperitoneal. Put shortly: as §1
In turn, `CCCCNC(=O)NS(=O)(=O)c1ccc(OC)cc1C` displayed an Activity of 114 mg.
